Experimental data as given in ChEMBL document CHEMBL4400512, “Searching for new agents active against Candida albicans biofilm: A series of indole derivatives, design, synthesis and biological evaluation” (Eur J Med Chem, 2019).
Converted amounts (≈) assume the structure as drawn.

Assays:
Candida albicans [1] = assay: Antibiofilm activity against Candida albicans PMC 1042 assessed as inhibition of mature biofilm formation by XTT reduction assay; assay type: functional
In short: (§1)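 Biofilm method of Pierce et al. Biofilms were treated either during formation or once mature (24 h preformed). Metabolic activity of the cells within the biofilm was read by XTT reduction. BMIC50 is the lowest concentration giving a 50% drop in metabolic activity versus the untreated growth control. At least two experiments on separate dates, triplicate, reported as median.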

Candida albicans [2] = assay: Antibiofilm activity against Candida albicans PMC 1082 assessed as inhibition of biofilm formation by XTT reduction assay; assay type: functional; in short: as §1
Candida albicans [3] = assay: Antifungal activity against planktonic form of Candida albicans PMC 1082 by broth microdilution method; assay type: organism-based; conditions: in vitro
In short: (§2)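 Broth microdilution per CLSI M27-A3 and M27-S4. Strains were grown on Sabouraud dextrose agar at 35°C for 24 h. Final inoculum 1×10^3–5×10^3 cells/mL. Compounds were dissolved in DMSO (final <1%); 1% DMSO served as control. Final range 256–0.25 µg/mL. MIC50 is the lowest concentration giving ≥50% growth inhibition. Three independent experiments in duplicate, median; fluconazole as reference.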

[4] = Toxicity in Galleria mellonella larvae assessed as larval survival at 10 ug/ml after 24 hrs relative to control
In short: (§3)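 Ten healthy larvae per group, stored at 15°C in the dark. Each got a 20 µL injection into the haemocoel via the last left proleg, with compound freshly made in sterile water containing <1% v/v DMSO. Larvae were incubated at 30°C and survival scored every 24 h; death was no movement on stimulation plus cuticle discolouration. Controls were untreated, pierced-only and vehicle. Mean % survival of two independent experiments.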

[5] = Toxicity in Galleria mellonella larvae assessed as larval survival at 5 ug/ml after 24 hrs relative to control; in short: as §3
Candida albicans [6] = assay: Antibiofilm activity against Candida albicans PMC 1042 assessed as inhibition of biofilm formation by XTT reduction assay; assay type: functional; in short: as §1
[7] = Toxicity in Galleria mellonella larvae assessed as larval survival at 10 ug/ml after 48 hrs relative to control; in short: as §3
Candida albicans [8] = assay: Antibiofilm activity against Candida albicans ATCC 10231 assessed as inhibition of mature biofilm formation by XTT reduction assay; assay type: functional
In short: (§4)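 Biofilm assay after Pierce et al., with compound applied either during biofilm formation or to 24 h pre-formed (mature) biofilm. Read-out is metabolic activity of cells in the biofilm by XTT reduction. BMIC50 is the lowest concentration giving a 50% drop relative to untreated growth control. Tested in triplicate, at least two experiments on separate dates; median reported.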

[9] = Toxicity in Galleria mellonella larvae assessed as larval survival at 100 ug/ml after 72 hrs relative to control; in short: as §3
Candida albicans [10] = assay: Antibiofilm activity against Candida albicans ATCC 10261 assessed as inhibition of mature biofilm formation by XTT reduction assay; assay type: functional; in short: as §1
[11] = Toxicity in Galleria mellonella larvae assessed as larval survival at 500 ug/ml after 48 hrs relative to control; in short: as §3
Candida albicans [12] = assay: Antibiofilm activity against Candida albicans ATCC 10261 assessed as inhibition of biofilm formation by XTT reduction assay; assay type: functional; in short: as §1
[13] = Toxicity in Galleria mellonella larvae assessed as larval survival at 5 ug/ml after 48 hrs relative to control; in short: as §3
[14] = Toxicity in Galleria mellonella larvae assessed as larval survival at 500 ug/ml after 72 hrs relative to control; in short: as §3
[15] = Toxicity in Galleria mellonella larvae assessed as larval survival at 50 ug/ml after 72 hrs relative to control; in short: as §3
Candida albicans [16] = assay: Antifungal activity against planktonic form of Candida albicans ATCC 10231 by broth microdilution method; assay type: organism-based; conditions: in vitro
In short: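 CLSI M27-A3 broth microdilution. Cells grown on Sabouraud dextrose agar at 35°C for 24 h; final inoculum 1×10^3–5×10^3 cells/mL. Compounds from DMSO stocks, final DMSO below 1%, final range 256–0.25 µg/mL. Controls were DMSO 1% and fluconazole reference. MIC50 is the lowest concentration giving ≥50% growth inhibition. Three independent experiments in duplicate; median reported.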

Candida albicans [17] = assay: Antibiofilm activity against Candida albicans PMC 1082 assessed as inhibition of mature biofilm formation by XTT reduction assay; assay type: functional; in short: as §1
[18] = Toxicity in Galleria mellonella larvae assessed as larval survival at 50 ug/ml after 24 hrs relative to control; in short: as §3
[19] = Toxicity in Galleria mellonella larvae assessed as larval survival at 500 ug/ml after 24 hrs relative to control; in short: as §3
[20] = Toxicity in Galleria mellonella larvae assessed as larval survival at 50 ug/ml after 48 hrs relative to control; in short: as §3
Candida albicans [21] = assay: Antifungal activity against planktonic form of Candida albicans ATCC 10261 by broth microdilution method; assay type: organism-based; conditions: in vitro; in short: as §2
Candida albicans [22] = assay: Antifungal activity against planktonic form of Candida albicans PMC 1042 by broth microdilution method; assay type: organism-based; conditions: in vitro; in short: as §2
[23] = Toxicity in Galleria mellonella larvae assessed as larval survival at 5 ug/ml after 72 hrs relative to control; in short: as §3
[24] = Toxicity in Galleria mellonella larvae assessed as larval survival at 10 ug/ml after 72 hrs relative to control; in short: as §3
[25] = Toxicity in Galleria mellonella larvae assessed as larval survival at 100 ug/ml after 24 hrs relative to control; in short: as §3
[26] = Toxicity in Galleria mellonella larvae assessed as larval survival at 100 ug/ml after 48 hrs relative to control; in short: as §3
Candida albicans [27] = assay: Antibiofilm activity against Candida albicans ATCC 10231 assessed as inhibition of biofilm formation by XTT reduction assay; assay type: functional; in short: as §4

SMILES: Brc1ccc(CNCCc2c[nH]c3ccccc23)cc1
- MBIC50 (Candida albicans [1]): 2 µg/mL
- MBIC50 (Candida albicans [2]): 8 µg/mL
- MIC50 (Candida albicans [3]): 32 µg/mL (≈ 97.2 µM)
- survival at 24 h [4]: 100%
- survival at 24 h [5]: 100%
- MBIC50 (Candida albicans [6]): 8 µg/mL
- survival at 48 h [7]: 100%
- MBIC50 (Candida albicans [8]): 8 µg/mL
- survival at 72 h [9]: 100%
- MBIC50 (Candida albicans [10]): 8 µg/mL
- survival at 48 h [11]: 100%
- MBIC50 (Candida albicans [12]): 8 µg/mL
- survival at 48 h [13]: 100%
- survival at 72 h [14]: 100%
- survival at 72 h [15]: 100%
- MIC50 (Candida albicans [16]): 64 µg/mL (≈ 194 µM)
- MBIC50 (Candida albicans [17]): 4 µg/mL
- survival at 24 h [18]: 100%
- survival at 24 h [19]: 100%
- survival at 48 h [20]: 100%
- MIC50 (Candida albicans [21]): 32 µg/mL (≈ 97.2 µM)
- MIC50 (Candida albicans [22]): 16 µg/mL (≈ 48.6 µM)
- survival at 72 h [23]: 100%
- survival at 72 h [24]: 100%
- survival at 24 h [25]: 100%
- survival at 48 h [26]: 100%
- MBIC50 (Candida albicans [27]): 8 µg/mL

SMILES: c1ccc(Oc2ccc(CNCCc3c[nH]c4ccccc34)cc2)cc1
- MBIC50 (Candida albicans [1]): 2 µg/mL
- MBIC50 (Candida albicans [2]): 8 µg/mL
- MIC50 (Candida albicans [3]): 16 µg/mL (≈ 46.7 µM)
- survival at 24 h [4]: 100%
- survival at 24 h [5]: 100%
- MBIC50 (Candida albicans [6]): 8 µg/mL
- survival at 48 h [7]: 100%
- MBIC50 (Candida albicans [8]): 2 µg/mL
- survival at 72 h [9]: 100%
- MBIC50 (Candida albicans [10]): 8 µg/mL
- survival at 48 h [11]: 70%
- MBIC50 (Candida albicans [12]): 8 µg/mL
- survival at 48 h [13]: 100%
- survival at 72 h [14]: 70%
- survival at 72 h [15]: 100%
- MIC50 (Candida albicans [16]): 4 µg/mL (≈ 11.7 µM)
- MBIC50 (Candida albicans [17]): 2 µg/mL
- survival at 24 h [18]: 100%
- survival at 24 h [19]: 90%
- survival at 48 h [20]: 100%
- MIC50 (Candida albicans [21]): 16 µg/mL (≈ 46.7 µM)
- MIC50 (Candida albicans [22]): 64 µg/mL (≈ 187 µM)
- survival at 72 h [23]: 100%
- survival at 72 h [24]: 100%
- survival at 24 h [25]: 100%
- survival at 48 h [26]: 100%
- MBIC50 (Candida albicans [27]): 2 µg/mL

SMILES: c1ccc2c(CCNCc3ccc(CNCCc4c[nH]c5ccccc45)cc3)c[nH]c2c1
- MBIC50 (Candida albicans [1]): 2 µg/mL
- MBIC50 (Candida albicans [2]): 8 µg/mL
- MIC50 (Candida albicans [3]): > 256 µg/mL
- survival at 24 h [4]: 100%
- survival at 24 h [5]: 100%
- MBIC50 (Candida albicans [6]): 8 µg/mL
- survival at 48 h [7]: 100%
- MBIC50 (Candida albicans [8]): 8 µg/mL
- survival at 72 h [9]: 100%
- MBIC50 (Candida albicans [10]): 4 µg/mL
- survival at 48 h [11]: 100%
- MBIC50 (Candida albicans [12]): 4 µg/mL
- survival at 48 h [13]: 100%
- survival at 72 h [14]: 100%
- survival at 72 h [15]: 90%
- MIC50 (Candida albicans [16]): > 128 µg/mL
- MBIC50 (Candida albicans [17]): 4 µg/mL
- survival at 24 h [18]: 100%
- survival at 24 h [19]: 100%
- survival at 48 h [20]: 90%
- MIC50 (Candida albicans [21]): 256 µg/mL (≈ 606 µM)
- MIC50 (Candida albicans [22]): > 256 µg/mL
- survival at 72 h [23]: 100%
- survival at 72 h [24]: 100%
- survival at 24 h [25]: 100%
- survival at 48 h [26]: 100%
- MBIC50 (Candida albicans [27]): 16 µg/mL

SMILES: O=C(NCCc1c[nH]c2ccccc12)c1ccccc1
- MBIC50 (Candida albicans [8]): 32 µg/mL
- MIC50 (Candida albicans [16]): > 128 µg/mL
- MBIC50 (Candida albicans [27]): 32 µg/mL

SMILES: Clc1ccc(CNCCc2c[nH]c3ccccc23)cc1
- MBIC50 (Candida albicans [8]): 32 µg/mL
- MIC50 (Candida albicans [16]): 32 µg/mL (≈ 112 µM)
- MBIC50 (Candida albicans [27]): 16 µg/mL

SMILES: Brc1cccc(CNCCc2c[nH]c3ccccc23)c1
- MBIC50 (Candida albicans [8]): 32 µg/mL
- MIC50 (Candida albicans [16]): 64 µg/mL (≈ 194 µM)
- MBIC50 (Candida albicans [27]): 4 µg/mL

SMILES: O=[N+]([O-])c1ccc(CNCCc2c[nH]c3ccccc23)cc1
- MBIC50 (Candida albicans [8]): 32 µg/mL
- MIC50 (Candida albicans [16]): > 128 µg/mL
- MBIC50 (Candida albicans [27]): 32 µg/mL

SMILES: O=[N+]([O-])c1ccc(/C=C/CNCCc2c[nH]c3ccccc23)cc1
- MBIC50 (Candida albicans [8]): >128 µg/mL
- MIC50 (Candida albicans [16]): > 128 µg/mL
- MBIC50 (Candida albicans [27]): 8 µg/mL

SMILES: OC(Cn1cncn1)(Cn1cncn1)c1ccc(F)cc1F [FLUCONAZOLE]
- MBIC50 (Candida albicans [1]): >64 µg/mL
- MBIC50 (Candida albicans [2]): >64 µg/mL
- MIC50 (Candida albicans [3]): 0.125 µg/mL (≈ 0.408 µM)
- MBIC50 (Candida albicans [6]): >64 µg/mL
- MBIC50 (Candida albicans [8]): >128 µg/mL
- MBIC50 (Candida albicans [10]): >64 µg/mL
- MBIC50 (Candida albicans [12]): >64 µg/mL
- MIC50 (Candida albicans [16]): 0.5 µg/mL (≈ 1.63 µM)
- MBIC50 (Candida albicans [17]): >64 µg/mL
- MIC50 (Candida albicans [21]): 2 µg/mL (≈ 6.53 µM)
- MIC50 (Candida albicans [22]): 8 µg/mL (≈ 26.1 µM)
- MBIC50 (Candida albicans [27]): 128 µg/mL

SMILES: O=[N+]([O-])c1ccccc1CNCCc1c[nH]c2ccccc12
- survival at 24 h [4]: 100%
- survival at 24 h [5]: 100%
- survival at 48 h [7]: 100%
- MBIC50 (Candida albicans [8]): 8 µg/mL
- survival at 72 h [9]: 90%
- survival at 48 h [11]: 100%
- survival at 48 h [13]: 100%
- survival at 72 h [14]: 100%
- survival at 72 h [15]: 90%
- MIC50 (Candida albicans [16]): > 128 µg/mL
- survival at 24 h [18]: 90%
- survival at 24 h [19]: 100%
- survival at 48 h [20]: 90%
- survival at 72 h [23]: 100%
- survival at 72 h [24]: 100%
- survival at 24 h [25]: 90%
- survival at 48 h [26]: 90%
- MBIC50 (Candida albicans [27]): 64 µg/mL

SMILES: c1ccc(CNCCc2c[nH]c3ccccc23)cc1
- MBIC50 (Candida albicans [8]): 32 µg/mL
- MIC50 (Candida albicans [16]): > 128 µg/mL
- MBIC50 (Candida albicans [27]): 32 µg/mL
